Assay outcomes from PubChem BioAssay.
SENP7 block: blocks the human protease SENP7; Q9BQF6; recombinant SENP7, Z-RLRGG-aminoluciferin luminescence, 40 min; inhibition, % at 5 µM; 1.5% of 330,000 active; AID 434973;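 active = inhibition above about 50% at the single test dose, limit read from the data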
Target sequence (Q9BQF6 706-1050 limits assumed): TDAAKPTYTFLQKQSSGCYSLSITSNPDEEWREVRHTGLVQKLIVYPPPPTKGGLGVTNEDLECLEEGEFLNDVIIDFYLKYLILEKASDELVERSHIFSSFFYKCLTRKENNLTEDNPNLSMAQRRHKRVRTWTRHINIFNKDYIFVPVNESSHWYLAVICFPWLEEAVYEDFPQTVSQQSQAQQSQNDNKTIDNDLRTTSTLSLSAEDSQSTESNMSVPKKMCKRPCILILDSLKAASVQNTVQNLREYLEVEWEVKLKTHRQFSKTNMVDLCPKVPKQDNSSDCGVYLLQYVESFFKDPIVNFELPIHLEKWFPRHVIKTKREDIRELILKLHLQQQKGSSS
SENP6 block: inhibitors of human SENP6 protease; Q9GZR1; Recombinant SENP6 catalytic domain, aminoluciferin luminescence; inhibition, % at 10 µM; 1.8% of 330,000 active; AID 2599;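 active = inhibition above about 50% at the single tested dose, limit read from the data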
SENP8 block-1: inhibitors of human SENP8 protease; inhibition, % at 10 µM; 1.2% of 330,000 active; Q96LD8; purified SENP8, Z-RLRGG-aminoluciferin cleavage, luminescence; in the data active = inhibition above about 50%
UBC13 inh: blocks human UBC13 polyubiquitin chain formation. P61088. TR-FRET. inhibition, % at 20 µM. 0.47% of 330,000 active. AID 485273; in the data active = inhibition above about 45%, passing the limit was not always enough
Target sequence (P61088 whole entry, looked up): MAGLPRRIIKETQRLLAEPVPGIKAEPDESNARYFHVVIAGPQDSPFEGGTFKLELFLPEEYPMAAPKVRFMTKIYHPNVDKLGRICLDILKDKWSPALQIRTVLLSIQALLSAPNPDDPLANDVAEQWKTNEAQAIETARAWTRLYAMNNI
SENP8 block-2: blocks human SENP8 cleavage of Nedd8 substrate. 0.64% of 360,000 active. inhibition, % at 20 µM. Q96LD8. recombinant SENP8, Nedd8 substrate fluorescence; in the data active = inhibition mostly above about 40%, no sharp cut-off; inactive = mostly below about 27%
Apaf-1 inh: blocks human Apaf-1 apoptosome activity | reconstituted apoptosome caspase-3 activity, DEVD-Rh110 fluorescence | inhibition, % at 20 µM | 0.71% of 330,000 active | AID 489030 | O14727; active = inhibition of at least 40% at 20 µM
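Assay system: Apoptosome proteins | Medium: pH 7.5 Hepes buffer with CHAPS, BSA, DTT | Also added: Cytochrome c and DEVD-Rh110 substrate | Times: 30 min plus 50 min, RT | Detection: Rhodamine 110 fluorescence at Ex 480/Em 540 nm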
Casp3 UBC13 ctr: counter-screen for UBC13 inhibitors: human caspase-3 inhibition; 4% of 1,400 active; Recombinant caspase-3, Caspase-Glo 3/7 luminescence, 60 min; inhibition, % at 20 µM; shares compounds with UBC13 inh;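 active = mean inhibition across replicates above about 26%, limit read from the data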
UBC13 conf: confirmation of human UBC13 polyubiquitin inhibitors. UBC13 polyubiquitination, TR-FRET, biochemical. AID 488859. inhibition, % at 10 µM. 68% of 1,400 active. shares compounds with UBC13 inh; in the data active = inhibition above about 45%
Apaf-1 inh conf2: Apaf-1 inhibition, single-dose confirmed; shares compounds with Apaf-1 inh; reconstituted apoptosome, caspase-3 DEVD-Rh110 fluorescence; inhibition, % at 20 µM; 25% of 1,800 active; AID 504614;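 active = mean inhibition of at least 40% at 20 µM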
Rh110 quench: Rh110 signal interference in Apaf-1 inhibitor counter-screen; 1,800 tested, under 10 active; activation (fluorescence interference), % at 20 µM; AID 504615; Rh110 fluorescence interference, quenched caspase reaction; shares compounds with Apaf-1 inh;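 active = signal rise of 40% or more at 20 µM, treated as a fluorescence artifact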
Apaf1 inh interf: Apaf-1 inhibitor counter-screen fluorescence artifact; AID 588538; 460 tested, under 10 active; fluorescence interference counterscreen, Apaf-1 assay format; IC50, µM; shares compounds with Apaf-1 inh; call rule not given here
Large screens that a line does not name were inactive (follow-up assays come after a bar, where shown); ! = repeats disagree. An excerpt weighted towards active compounds, which were near 3% of everything screened.

NC(=NCCCCCCN=C(N)/N=C(\N)Nc1ccc(Cl)cc1)/N=C(\N)Nc1ccc(Cl)cc1	UBC13 inh 111, Apaf-1 inh 79 | Casp3 UBC13 ctr inactive | UBC13 conf 118 | Apaf-1 inh conf2 inactive | Rh110 quench inactive
Cc1c(CCOC(=O)C2C3CC4CC(C3)CC2C4)sc[n+]1CC(=O)c1ccc(Br)cc1 (centres undefined)	UBC13 inh 47, Apaf-1 inh 50 | Casp3 UBC13 ctr inactive | UBC13 conf 75 | Apaf-1 inh conf2 inactive | Rh110 quench inactive
CCCCCCOc1ccc(/C(C)=N/NC2=NCCN2)cc1[N+](=O)[O-]	UBC13 inh 94, Apaf-1 inh 54 | Casp3 UBC13 ctr inactive | UBC13 conf 98 | Apaf-1 inh conf2 45 | Rh110 quench inactive | Apaf1 inh interf inactive
C=CCn1c(SCC(=O)N(CC)C2CCS(=O)(=O)C2)nnc1-c1ccccc1 (centres undefined)	UBC13 inh 54, Apaf-1 inh 61 | Casp3 UBC13 ctr inactive | UBC13 conf 53 | Apaf-1 inh conf2 inactive | Rh110 quench inactive
Cc1c(CCOC(=O)c2ccc(Cl)cc2Cl)sc[n+]1CC(=O)c1ccc(Br)cc1	UBC13 inh 67, Apaf-1 inh 71 | Casp3 UBC13 ctr inactive | UBC13 conf 67 | Apaf-1 inh conf2 inactive | Rh110 quench inactive
CCc1ccc(C(C)NC(=O)c2ccncc2)cc1 (centres undefined)	none
CCCCCCCCCCOC(=O)Cn1c(COc2ccccc2)[n+](C)c2ccccc21	UBC13 inh 59, Apaf-1 inh 73 | Casp3 UBC13 ctr inactive | UBC13 conf 70 | Apaf-1 inh conf2 72 | Rh110 quench inactive | Apaf1 inh interf inactive
CSc1ccc2c(c1)C(N1CCN(C)CC1)Cc1ccccc1S2 (centres undefined)	UBC13 inh 52!, Apaf-1 inh 48! | Casp3 UBC13 ctr inactive | UBC13 conf inactive | Apaf-1 inh conf2 inactive | Rh110 quench inactive
Cn1nc(C(=O)OCC(=O)Nc2ccc(C(N)=O)cc2)c2ccccc2c1=O	none
Cc1ccccc1OCc1n(CC(=O)OC2CC(C)CCC2C(C)C)c2ccccc2[n+]1C (centres undefined)	UBC13 inh 55, Apaf-1 inh 47 | Casp3 UBC13 ctr inactive | UBC13 conf 98 | Apaf-1 inh conf2 48 | Rh110 quench inactive | Apaf1 inh interf inactive
Oc1[nH]c2ccccc2c1N=Nc1ccccn1	none (no result: SENP7 block, SENP6 block, SENP8 block-1, UBC13 inh, Apaf-1 inh)
O=C(CCN1CCCCC1=O)NC1CCCN(Cc2ccc(Cl)cc2)C1 (centres undefined)	none
COc1cccc(C(=O)Cn2c(NCCO)nc3ccccc32)c1	none
Cc1ccc(S(=O)(=O)N2CCN(C(=O)COC(=O)CCCOc3ccccc3)CC2)c(C)c1	none
CC(C)N1CCc2c(sc(NC(=O)c3ccc(S(=O)(=O)N4CCc5ccccc54)cc3)c2C(N)=O)C1	UBC13 inh 50, Apaf-1 inh 46 | Casp3 UBC13 ctr inactive | UBC13 conf inactive | Apaf-1 inh conf2 inactive | Rh110 quench inactive
CNC[C@@H]1OCc2ccccc2-c2ccccc2C(=O)N([C@@H](C)CO)C[C@@H]1C	none (no result: SENP7 block, SENP6 block, SENP8 block-1, UBC13 inh, Apaf-1 inh)
CCOC(=O)c1cc(-c2ccc(Cl)cc2)nc2c1c(C)nn2CCC#N	UBC13 inh inconclusive
c1ccc2c(-c3ccc(OCCN4CCCCC4)cc3)c(-c3ccsc3)sc2c1	UBC13 inh 58, Apaf-1 inh 59 | Casp3 UBC13 ctr inactive | UBC13 conf 56 | Apaf-1 inh conf2 inactive | Rh110 quench inactive
Nc1ccc2nc(-c3cccc(-c4nc5ccc(N)cc5[nH]4)n3)[nH]c2c1	UBC13 inh 100, Apaf-1 inh 40 | Casp3 UBC13 ctr inactive | UBC13 conf 114 | Apaf-1 inh conf2 inactive | Rh110 quench inactive
